Activity calls are given as the source filed them. The calls are words filed in the database; no cut-off is given here.

Ten molecules from ChEMBL document CHEMBL1154306, “Cembranoid diterpenes from the Caribbean sea whip Eunicea knighti” (2009) can be followed below.

For one assay, the system named is Alteromonas sp. As to the kind of experiment: Antibacterial activity against Alteromonas sp. 11-6DEP at 30 ug/disk after 24 to 48 hrs by disk diffusion method. Format: functional. The settings on record: for zone of inhibition at 30 µg/disc: read-out: DIZ. In outline:
(§1)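 Disk diffusion on agar plates against marine bacterial isolates from a heavily fouled surface, identified by 16S rRNA sequencing. 5.2 mm sterilized paper disks loaded with 30 µg compound in CH2Cl2, dried 3 h at room temperature, then placed on plates spread with 100 µL overnight culture (10^6 cfu/mL). Inhibition zone diameter read after 24 and 48 h at 26 °C. Cu2O 600 µg/disk positive control, CH2Cl2 solvent control, triplicate.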
In general terms: Agar diffusion results depend on both activity and mobility in agar.

Assay [1] has as its system Bacillus sp. As to the kind of experiment: Antibacterial activity against Bacillus sp. 10-6DEP at 30 ug/disk after 24 to 48 hrs by disk diffusion method. Format: functional. The settings on record: Bacillus sp. (in: firmicutes), read-out: DIZ. In outline:
as §1

The test system of assay [2] is Brucella pseudogrignonensis. As to the kind of experiment: Antibacterial activity against Ochrobactrum pseudogrignonense 4-4DEP after 24 to 48 hrs by disk diffusion method. Format: functional.
For assay [3], the system named is Brucella pseudogrignonensis. The assay can be described thus: Antibacterial activity against Ochrobactrum pseudogrignonense 21-6PIN after 24 to 48 hrs by disk diffusion method. Format: functional. An outline of the steps: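 MIC by agar disk diffusion per NCCLS against the marine isolate 21-6PIN. Loadings per disk were 30, 16, 8, 4, 2, 1 and 0.5 µg, delivered in MeOH, with methanol alone as negative control. Run in triplicate.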

Assay [4] relates to Brucella pseudogrignonensis. As to the kind of experiment: Antibacterial activity against Ochrobactrum pseudogrignonense 21-6PIN at 30 ug/disk after 24 to 48 hrs by disk diffusion method. The following applies: for zone of inhibition at 30 µg/disc: read-out: DIZ. It counts as functional. An outline of the steps:
(§2)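 Marine bacterial isolate from a heavily fouled surface, identified by 16S rRNA gene sequence. Agar disk diffusion: sterilised 5.2 mm paper disks loaded with 30 µg pure compound in CH2Cl2 and dried 3 h at room temperature. Plates were seeded with 100 µL of overnight culture (10^6 cfu/mL) and incubated 24 and 48 h at 26 °C. Read-out was inhibition zone diameter, run in triplicate.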

Another assay deals with Kocuria sp. 10-4DEP. The assay can be described thus: Antibacterial activity against Kocuria sp. 10-4DEP at 30 ug/disk after 24 to 48 hrs by disk diffusion method. The settings on record: for zone of inhibition at 30 µg/disc: read-out: DIZ. It counts as functional. In outline: as §1
The test system of a further assay is Oceanobacillus iheyensis. As to the kind of experiment: Antibacterial activity against Oceanobacillus iheyensis 31-C at 30 ug/disk after 24 to 48 hrs by disk diffusion method. Format: functional. The settings on record: for zone of inhibition at 30 µg/disc: read-out: DIZ. In outline:
as §1

For assay [5], the system named is Bacillus sp. The assay can be described thus: Antibacterial activity against Bacillus sp. 10-6DEP after 24 to 48 hrs by disk diffusion method. It counts as functional. An outline of the steps:
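MIC by agar disk diffusion (NCCLS) against Bacillus sp. 10-6DEP. Disks loaded with 30, 16, 8, 4, 2, 1 and 0.5 µg delivered in MeOH. Methanol alone as negative control. Triplicate.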

The test system of assay [6] is Brucella pseudogrignonensis. As to the kind of experiment: Antibacterial activity against Ochrobactrum pseudogrignonense 4-4DEP at 30 ug/disk after 24 to 48 hrs by disk diffusion method. It counts as functional. The following applies: for zone of inhibition at 30 µg/disc: read-out: DIZ. In outline:
as §2

Another assay relates to Escherichia coli. As to the kind of experiment: Antiquorum sensing activity against Escherichia coli pS401 assessed as inhibition of Pseudomonas putida IsoF derived acyl-homoserinelactone-induced bioluminescence upto 200 ug after overnight incubation. An outline of the steps:
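Biosensor agar overlay. E. coli pS401 and P. putida IsoF grown in LB broth. 15 mL of each culture mixed into LB soft agar (0.8%) and poured over prewarmed LB agar plates. Paper disks received 10 or 20 µL of a 10 mg/mL compound solution. Plates incubated overnight at 37 °C and luminescence imaged. QS inhibition was scored where light was lost but growth around the disk was unaffected.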

For the molecule `C=C(C)[C@H]1CC/C(C)=C/C/C=C(\C)[C@H](O)CC/C(COC(C)=O)=C\[C@@H]1OC(C)=O`, the zone of inhibition at 30 µg/disc worked out at 6 mm in the assay on Alteromonas sp.; 8 mm in the assay on Bacillus sp. [1]; 8 mm in [4]; 6 mm in the assay on Kocuria sp. 10-4DEP; 6 mm in the assay with Oceanobacillus iheyensis; 6 mm in assay [6]. The MIC in [2] was >30 µg; in [3], 30 µg; in the assay on Bacillus sp. [5] it was 30 µg. Moreover, in the assay on Escherichia coli, the outcome was Active.
In the case of `C=C(C)[C@H]1CC/C(C)=C/C/C=C(/C)[C@@H](O)CC/C(COC(C)=O)=C\[C@@H]1OC(C)=O`, the “diameter of the inhibition zone (DIZ)” value (in the assay with Alteromonas sp.; in [4]; in the assay with Kocuria sp. 10-4DEP; in the assay on Oceanobacillus iheyensis) was “inactive” throughout. In addition, the zone of inhibition at 30 µg/disc (in the assay on Bacillus sp. [1]; in assay [6]) was 6 mm each time. The MIC (in assay [3]; against Bacillus sp. [5]) was >30 µg each time.
On to `C=C(C)[C@H]1CC/C(C)=C/CC[C@@]2(C)O[C@@H]2CC/C(CO)=C\[C@@H]1O` [ASPERDIOL], for which the “diameter of the inhibition zone (DIZ)” value (with Alteromonas sp.; with Kocuria sp. 10-4DEP; with Oceanobacillus iheyensis; in assay [6]) was “inactive” in each case. The figures for the zone of inhibition at 30 µg/disc (in the assay with Bacillus sp. [1]; in assay [4]) were 6 mm and 8 mm, respectively. Besides, the figures for the MIC (in assay [3]; in the assay on Bacillus sp. [5]) were >30 µg and 4 µg, respectively.
As for `C=C(C)[C@@H]1C/C=C(/CO)CC[C@H]2O[C@]2(C)CC/C=C(\C)CC1` [KNIGHTOL], the zone of inhibition at 30 µg/disc in the assay with Alteromonas sp. was 6 mm; in the assay with Bacillus sp. [1] it was ≥ 10 mm; in assay [4] it was 6 mm; in the assay with Kocuria sp. 10-4DEP, ≥ 10 mm; with Oceanobacillus iheyensis, 6 mm. The MIC was found to be 8 µg in [3] and 2 µg in the assay on Bacillus sp. [5]. Further, the “diameter of the inhibition zone (DIZ)” value in assay [6] was “inactive”. In the assay on Escherichia coli, the outcome was Active.
For the molecule `C=C(C)[C@H]1CC/C(C)=C/CC[C@@](C)(Cl)[C@H](O)CC/C(COC(C)=O)=C\[C@@H]1OC(C)=O`, the “diameter of the inhibition zone (DIZ)” value (with Alteromonas sp.; in [4]; in the assay with Kocuria sp. 10-4DEP) was “inactive” throughout. Also, the results for the zone of inhibition at 30 µg/disc (with Bacillus sp. [1]; with Oceanobacillus iheyensis; in assay [6]) were 8 mm, 6 mm and 6 mm, respectively. Further, the MIC (in [3]; in the assay on Bacillus sp. [5]) was >30 µg throughout.
With `C=C(C)[C@@H]1C/C=C(/COC(C)=O)CC[C@H]2O[C@]2(C)CC/C=C(\C)CC1` [KNIGHTOL ACETATE], the “diameter of the inhibition zone (DIZ)” value (in the assay on Alteromonas sp.; with Kocuria sp. 10-4DEP; in [6]) was “inactive” in each case. The zone of inhibition at 30 µg/disc (in the assay with Bacillus sp. [1]; in [4]; with Oceanobacillus iheyensis) was 6 mm in each case. Moreover, the MIC in assay [2] stood at 8 µg; in [3] it was 8 µg; against Bacillus sp. [5], 30 µg.
Turning to `C=C(C)[C@H]1CC/C(C)=C/CC[C@@]2(C)O[C@@H]2CC/C(COC(C)=O)=C\[C@@H]1OC(C)=O`, the “diameter of the inhibition zone (DIZ)” value in the assay on Alteromonas sp. and in the assay with Kocuria sp. 10-4DEP was “inactive” in each case. Moreover, the zone of inhibition at 30 µg/disc was 8 mm in the assay on Bacillus sp. [1], ≥ 10 mm in [4], 6 mm in the assay with Oceanobacillus iheyensis and 6 mm in assay [6]. The MIC is >30 µg in assay [2], 30 µg in [3] and 30 µg against Bacillus sp. [5].
For `C=C(C)[C@H]1CC/C(C)=C/CC[C@@]2(C)O[C@@H]2CC/C(COC(C)=O)=C\[C@@H]1O` [ASPERDIOL ACETATE], the “diameter of the inhibition zone (DIZ)” value (in the assay on Alteromonas sp.; in the assay with Kocuria sp. 10-4DEP; with Oceanobacillus iheyensis; in assay [6]) was “inactive” in each case. Moreover, the figures for the zone of inhibition at 30 µg/disc (in the assay with Bacillus sp. [1]; in [4]) were 8 mm and ≥ 10 mm, respectively. Besides, the MIC in [2] is >30 µg; in assay [3], 30 µg; in the assay with Bacillus sp. [5] it was 30 µg.
On to `C=C1CC/C=C(\C)CC[C@H](C(=C)C)[C@@H](OC(C)=O)/C=C(/COC(C)=O)CC[C@H]1O`, for which the “diameter of the inhibition zone (DIZ)” value in the assay with Alteromonas sp. is “inactive”. Also, the zone of inhibition at 30 µg/disc amounted to 8 mm in the assay with Bacillus sp. [1]; 6 mm in assay [4]; 6 mm in the assay on Kocuria sp. 10-4DEP; 6 mm in the assay with Oceanobacillus iheyensis; 6 mm in assay [6]. Besides, the MIC (in [3]; in the assay on Bacillus sp. [5]) was >30 µg in each case. The result in the assay on Escherichia coli was Active.
With `C=C(C)[C@@H]1C/C=C(/C=O)CC[C@H]2O[C@]2(C)CC/C=C(\C)CC1` [KNIGHTAL], the zone of inhibition at 30 µg/disc with Alteromonas sp. amounted to 6 mm; with Bacillus sp. [1], 8 mm; in [4], 6 mm; with Kocuria sp. 10-4DEP, 8 mm; in the assay on Oceanobacillus iheyensis, 6 mm. Moreover, the figures for the MIC (in assay [2]; in assay [3]; in the assay with Bacillus sp. [5]) were 8 µg, 8 µg and 16 µg, respectively. In addition, in assay [6], the “diameter of the inhibition zone (DIZ)” value was “inactive”. Also, the result in the assay with Escherichia coli was Active.
